The target in assay [1] is T1, Glycerophosphocholine cholinephosphodiesterase ENPP6 (Homo sapiens) (UniProt Q6UWR7).
T1 sequence (whole entry): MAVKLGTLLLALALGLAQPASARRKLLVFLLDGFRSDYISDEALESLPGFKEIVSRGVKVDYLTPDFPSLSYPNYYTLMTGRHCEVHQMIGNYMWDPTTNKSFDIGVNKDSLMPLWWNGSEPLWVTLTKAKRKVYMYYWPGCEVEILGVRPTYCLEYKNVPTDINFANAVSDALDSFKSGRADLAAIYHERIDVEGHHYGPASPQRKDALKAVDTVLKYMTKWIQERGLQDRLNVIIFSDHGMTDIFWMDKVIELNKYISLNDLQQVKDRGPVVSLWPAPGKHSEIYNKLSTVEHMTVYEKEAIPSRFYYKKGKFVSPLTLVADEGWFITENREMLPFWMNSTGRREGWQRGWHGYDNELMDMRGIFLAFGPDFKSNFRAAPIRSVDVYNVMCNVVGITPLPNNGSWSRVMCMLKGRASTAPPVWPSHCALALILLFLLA
The experiment in a line: Inhibition of NPP6 expressed in HEK293 cells assessed as para-nitrophenylphosphoryl choline hydrolysis. The class given is cell-based. In short, it runs like this:
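NPP6 from conditioned medium of HEK293 cells transiently transfected with human NPP6. Inhibitor at 10 μM in 1% DMSO. Substrate pNPPC at 10 mM in 100 mM Tris-HCl pH 9.0 with 500 mM NaCl and 0.05% Triton X-100, 37 °C. Absorbance read at 1 h, normalized to vehicle after cell-free-medium blank. Mean ± SD of ≥3 wells.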

The target in assay [2] is T2, Ectonucleotide pyrophosphatase/phosphodiesterase family member 7 (Homo sapiens) (UniProt Q6UWV6).
T2 sequence (whole entry): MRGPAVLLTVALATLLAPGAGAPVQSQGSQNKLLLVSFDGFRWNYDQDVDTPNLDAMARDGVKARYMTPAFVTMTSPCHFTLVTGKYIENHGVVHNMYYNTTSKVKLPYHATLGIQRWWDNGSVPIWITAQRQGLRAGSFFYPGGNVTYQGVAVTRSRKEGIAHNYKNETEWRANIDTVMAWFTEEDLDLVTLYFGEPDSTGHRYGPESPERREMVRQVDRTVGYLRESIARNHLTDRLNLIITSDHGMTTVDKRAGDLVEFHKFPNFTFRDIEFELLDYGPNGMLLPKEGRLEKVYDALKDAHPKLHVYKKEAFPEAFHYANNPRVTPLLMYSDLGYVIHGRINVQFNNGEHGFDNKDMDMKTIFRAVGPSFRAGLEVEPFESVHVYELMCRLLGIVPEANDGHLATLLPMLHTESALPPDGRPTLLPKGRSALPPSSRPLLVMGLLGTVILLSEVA
The experiment in a line: Inhibition of NPP7 expressed in HEK293 cells assessed as para-nitrophenylphosphoryl choline hydrolysis. Format: cell-based. In short, it runs like this:
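NPP7 from concentrated conditioned medium of transfected HEK293 cells (human NPP7). Inhibitor at 10 μM in 1% DMSO. Substrate pNPPC at […] in 50 mM Tris-HCl pH 8.5 with 150 mM NaCl and 10 mM taurocholic acid, no EDTA, 37 °C. Absorbance taken at 1 h, vehicle-normalized after blank. Mean ± SD of ≥3 wells.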

Assay [3] deals with T3, Autotaxin (Homo sapiens, UniProt Q13822). The experiment in a line: Competitive inhibition of human autotaxin at free state isolated from MDA-MB-231 cells assessed as blockade of FS3 substrate hydrolysis by FRET assay. Format: cell-based.
Assay [4] concerns the target T3, Autotaxin. The experiment in a line: Noncompetitive type inhibition of human autotaxin at free state isolated from MDA-MB-231 cells assessed as blockade of FS3 substrate hydrolysis by FRET assay. The class given is cell-based.
Assay [5] deals with T3, Autotaxin. Put plainly: Noncompetitive type inhibition of human autotaxin at enzyme-substrate complex isolated from […] assessed as blockade of FS3 substrate hydrolysis by FRET assay. In short, it runs like this: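 ATX source: ~10× concentrated serum-free conditioned medium from MDA-MB-435 cells, buffer-exchanged into 50 mM Tris pH 7.4 with 20% ethylene glycol. FS-3 300 nM–20 μM with three inhibitor levels, including zero. Buffer: 50 mM Tris pH 8.0, 140 mM NaCl, 5 mM KCl, 1 mM CaCl2/MgCl2, 30 μM stripped BSA. Run at 37 °C, ex485/em528. Ki′ from simultaneous nonlinear fit to four inhibition models; lowest residual error chosen.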

The source made the active and inactive calls. The calls are words filed in the database; no cut-off is given here.

`CCn1cc(C(=O)O)c(=O)c2cnc(N3CCN(C(=S)Nc4cccc(Cl)c4)CC3)nc21`: the result in assay [1] and in assay [2] was inactive.

In the case of `CCn1cc(C(=O)O)c(=O)c2cnc(N3CCN(C(=S)Nc4cc(C(F)(F)F)cc(C(F)(F)F)c4)CC3)nc21`, the Ki at Autotaxin [3] stood at 4 µM. Moreover, the outcome in assay [1] and in assay [2] was inactive.

As to `CCn1cc(C(=O)O)c(=O)c2cnc(N3CCN(C(=S)Nc4ccc5nsnc5c4)CC3)nc21`, at Autotaxin [3], the Ki was 7.1 µM. Moreover, the result in assay [1] and in assay [2] was inactive.

As for `CCCCCCCCc1ccc(CCC(N)(CO)CCCP(=O)(O)O)cc1` (centres undefined), the Ki on Autotaxin [4] turned out to be 0.2 µM.

With `CCn1cc(C(=O)O)c(=O)c2cnc(N3CCN(C(=S)Nc4cccc(C)c4)CC3)nc21`, the Ki on Autotaxin [3] was 4.5 µM. The outcome in assay [1] and in assay [2] was inactive.

`CCn1cc(C(=O)O)c(=O)c2cnc(N3CCN(C(=S)Nc4cc(C)cc(C)c4)CC3)nc21`: on Autotaxin [3], the Ki is 4.2 µM. For the same molecule, the result in assay [1] and in assay [2] was inactive.

Turning to `CCn1cc(C(=O)O)c(=O)c2cnc(N3CCN(C(=S)Nc4cccc(I)c4)CC3)nc21`, the outcome in assay [1] and in assay [2] was inactive.

For `CCn1cc(C(=O)O)c(=O)c2cnc(N3CCN(C(=S)Nc4ccc(C)cc4)CC3)nc21`, the result in assay [1] and in assay [2] was inactive.

As to `CCn1cc(C(=O)O)c(=O)c2cnc(N3CCN(C(=S)Nc4cccc(OC)c4)CC3)nc21`, the outcome in assay [1] and in assay [2] was inactive.

On to `CCn1cc(C(=O)O)c(=O)c2cnc(N3CCN(C(=S)Nc4cccc(C(F)(F)F)c4)CC3)nc21`, for which, on Autotaxin [3], the Ki was found to be 0.7 µM. Besides, the outcome in assay [1] and in assay [2] was inactive.

`CCn1cc(C(=O)O)c(=O)c2cnc(N3CCN(C(=S)Nc4ccc(F)cc4)CC3)nc21`: the result in assay [1] and in assay [2] was inactive.

`CCn1cc(C(=O)O)c(=O)c2cnc(N3CCN(C(=S)Nc4ccc(C(F)(F)F)cc4)CC3)nc21`: the Ki at Autotaxin [5] and at Autotaxin [4] was 13.2 µM in each case. In addition, the outcome in assay [1] and in assay [2] was inactive.

On to `CCn1cc(C(=O)O)c(=O)c2cnc(N3CCN(C(=S)Nc4cccc(F)c4)CC3)nc21`, for which the result in assay [1] and in assay [2] was inactive.

With `CCn1cc(C(=O)O)c(=O)c2cnc(N3CCN(C(=S)Nc4cc(Cl)ccc4Cl)CC3)nc21`, the result in assay [1] and in assay [2] was inactive.

Regarding `CCn1cc(C(=O)O)c(=O)c2cnc(N3CCN(C(=S)Nc4ccc(I)cc4)CC3)nc21`, the result in assay [1] and in assay [2] was inactive.

Turning to `CCn1cc(C(=O)O)c(=O)c2cnc(N3CCN(C(=S)Nc4ccc(Cl)cc4)CC3)nc21`, the Ki at Autotaxin [3] was 5.7 µM. The outcome in assay [1] and in assay [2] was inactive.

One may read the Ki as a dissociation constant, usually derived from enzyme kinetics or from competition with a known ligand.
